Source: ChEMBL document CHEMBL1129244, “Inhibition of UDP-N-acetylglucosamine import into Golgi membranes by nucleoside monophosphates” (J Med Chem, 1996)

Legend:
[1] = In vitro inhibition of UDP-[3H]-GlcNAc import into the lumen of the Golgi membranes from rabbit liver homogenate.; format: functional, tissue-based, Oryctolagus cuniculus
How it was run: (§1)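 Golgi-enriched membranes from rabbit liver homogenate incubated with 1 μM UDP-[³H]GlcNAc plus a range of inhibitor concentrations. Import into the lumen was measured by filtration under initial-velocity conditions, after 90 s at 25 °C, where uptake is linear with time. IC50 and standard deviation were obtained by curve fitting. For UDP, assays included 2 mM EDTA.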

[2] = The compound was tested for extent of UDP-[3H]-GlcNAc accumulation into the lumen of the Golgi membranes.; format: functional, Oryctolagus cuniculus
How it was run: (§2)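 Rabbit liver Golgi-enriched membranes were incubated as in the import assay with 1 μM UDP-[³H]GlcNAc and varied inhibitor concentrations. Uptake was allowed to reach equilibrium (20–30 min) before membrane-associated label was measured by filtration. 1 mM AMP-PNP was added to limit UDP-GlcNAc degradation. IC50 was derived by curve fitting; values are averages of at least three independent measurements.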

[3] = Inhibitory concentration at which there is accumulation of UDP-[3H]-GlcNAc in the lumen of the Golgi membranes.; format: functional, cell membranes, Oryctolagus cuniculus; how it was run: as §2
[4] = (§3) The compound was tested for inhibition of the rate of 1 uM UDP-[3H]-GlcNAc import into the lumen of the Golgi membranes.; format: functional, Oryctolagus cuniculus; how it was run: as §1
[5] = The compound was tested for extent of 1 uM UDP-[3H]-GlcNAc accumulation into the lumen of the Golgi membranes from rabbit liver homogenate; format: functional, tissue-based, Oryctolagus cuniculus; how it was run: as §2
Oryctolagus cuniculus = organism: Oryctolagus cuniculus; assay: as §3; format: functional

IC50 [1] | IC50 [2] | IC50 [3] | Structure (SMILES) | other results
> 200 µM |  |  | Cc1cn([C@@H]2O[C@H](COP(=O)(O)O)[C@@H](O)[C@@H]2F)c(=O)[nH]c1=O | 
1.5 µM |  |  | Cc1cn(C2CC(F)C(COP(=O)(O)O)O2)c(=O)[nH]c1=O (stereo unspecified) | 
9 µM | 4 µM |  | O=c1[nH]c(=O)n(C2CC(F)C(COP(=O)(O)O)O2)cc1Cl (stereo unspecified) | 
9 µM |  |  | Cc1cn([C@H]2CC[C@@H](COP(=O)(O)O)O2)c(=O)[nH]c1=O | 
> 40 µM | > 40 µM |  | CC#Cc1cn([C@H]2C[C@H](O)[C@@H](COP(=O)(O)O)O2)c(=O)[nH]c1=O | 
> 200 µM |  |  | Cc1cn([C@H]2CC[C@H](COP(=O)(O)O)O2)c(=O)[nH]c1=O | 
10 µM |  | 11 µM | Cc1cn([C@H]2C[C@H](O)[C@@H](COP(=O)(O)O)O2)c(=O)[nH]c1=O [THYMIDINE MONOPHOSPHATE] | IC50 [5]: 11 µM
18 µM | 35 µM |  | O=c1[nH]c(=O)n(C2CSC(COP(=O)(O)O)O2)cc1F (stereo unspecified) | 

Continued, compound first:

Structure (SMILES) | IC50 [1] | IC50 [2] | IC50 [3] | other results
O=c1ccn([C@H]2C[C@H](O)[C@@H](COP(=O)(O)O)O2)c(=O)[nH]1 [DEOXYURIDINE MONOPHOSPHATE] | 8 µM |  |  | 
CCc1cn(C2O[C@H](COP(=O)(O)O)[C@@H](O)[C@@H]2O)c(=O)[nH]c1=O (stereo partly specified) | 3.5 µM | 5 µM |  | 
CC(=O)N[C@H]1[C@H]([C@H](O)[C@H](O)CO)O[C@](OP(=O)(O)OC[C@H]2O[C@@H](n3ccc(N)nc3=O)[C@H](O)[C@@H]2O)(C(=O)O)C[C@@H]1O | > 50 µM |  | 35 µM | 
Nc1ccn([C@@H]2O[C@H](COP(=O)(O)O)[C@@H](O)[C@H]2O)c(=O)n1 (stereo in doubt; form 2) | 10 µM |  |  | 
O=c1ccn([C@@H]2O[C@H](COP(=O)(O)O)[C@@H](O)[C@H]2F)c(=O)[nH]1 | 11 µM |  |  | 
N[C@H]1[C@@H](OP(=O)(O)OP(=O)(O)OC[C@H]2O[C@@H](n3ccc(=O)[nH]c3=O)[C@H](O)[C@@H]2O)O[C@H](CO)[C@@H](O)[C@@H]1O [URACIL DIPHOSPHATE GLUCOSAMINE] |  |  | > 40 µM | IC50 [4]: 7 µM
Nc1ccn([C@@H]2O[C@H](COP(=O)(O)O)[C@@H](O)[C@H]2O)c(=O)n1 (stereo in doubt; form 1) | > 100 µM |  |  | 
Cc1cn([C@H]2C[C@H](N=[N+]=[N-])[C@@H](COP(=O)(O)O)O2)c(=O)[nH]c1=O (stereo in doubt; form 2) [AZIDOTHYMIDINE MONOPHOSPHATE] | 85 µM | > 100 µM | > 100 µM | 
N[C@H]1[C@@H](OP(=O)(O)OP(=O)(O)OC[C@H]2O[C@@H](n3ccc(=O)[nH]c3=O)[C@H](O)[C@@H]2O)O[C@H](CO)[C@H](O)[C@@H]1O [URACIL DIPHOSPHATE GALACTOSAMINE] |  |  |  | IC50 [4]: 40 µM
Cc1cn([C@H]2C[C@H](N=[N+]=[N-])[C@@H](COP(=O)(O)O)O2)c(=O)[nH]c1=O (stereo in doubt; form 1) [AZIDOTHYMIDINE MONOPHOSPHATE] | 7 µM | 5 µM | 5 µM | 
O=c1ccn(C2O[C@H](COP(=O)(O)O)[C@@H](O)[C@@H]2O)c(=O)[nH]1 (stereo partly specified) | 8 µM | 4 µM | 4 µM | 
CCCc1cn([C@H]2C[C@H](O)[C@@H](COP(=O)(O)O)O2)c(=O)[nH]c1=O |  |  |  | IC50 [4]: 100 µM
Cc1cn(COCCOP(=O)(O)O)c(=O)[nH]c1=O | > 100 µM | > 100 µM | > 100 µM | 
O=c1[nH]c(=O)n([C@H]2C[C@H](O)[C@@H](COP(=O)(O)O)O2)cc1/C=C/Br |  |  |  | IC50 [4]: 5 µM
CC(=O)N[C@@H]1[C@H](OP(=O)(O)OP(=O)(O)OC[C@H]2O[C@@H](n3ccc(=O)[nH]c3=O)[C@H](O)[C@@H]2O)O[C@@H](CO)[C@H](O)[C@H]1O |  |  | 4 µM | IC50 [4]: 7 µM; Km (Oryctolagus cuniculus): 2 µM
